The array DNA melting data of Ke et al. (doi:10.1101/2024.01.08.574731)

What was measured:
[1] = folding enthalpy; higher = less favourable; fluorescence melt of hairpins on a sequencing array, two-state fit; details: sodium 0.088 M
How it was run: (§1)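 To match UV melts, fitted temperatures were raised by 9.35 °C. These fits were bootstrapped two-state models that gave melting temperature and folding enthalpy, combined by inverse variance over four replicates. The input was normalised Cy3 fluorescence of library hairpins with annealed Cy3 and quencher oligos on a sequenced MiSeq flow cell, imaged in 50 mM Na-HEPES pH 8.0, 25 mM NaCl in 2.5 °C steps up to 60 °C.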

[2] = melting temperature; fluorescence melt of hairpins on a sequencing array, two-state fit, raised by 9.35 °C to match UV melts; details: sodium 0.088 M
How it was run: as §1

| Sequence | folding enthalpy [1] [kcal/mol] | Tm [2] [°C] |
| --- | --- | --- |
| GCTGACGAAAGTCCCAGC ((((((....)))..))) | -14.2 | 36.7 |
| CGGACGGAAACGTCGCCG ((((((....)))..))) | -12.1 | 34.5 |
| GCAGTGGGAAACTGCTGC ((((..(....)..)))) | -27.6 | 58.1 |
| GCTGTGCGAAAGCTGAGC (((..((....))..))) | -16.6 | 49.1 |
| GATCCGGCACGGATC ((((((...)))))) | -36 | 69.2 |
| GATCGAGTCCTCGATC ((((((....)))))) | -45.8 | 56.2 |
| GCCCATACGAAAGTAGGC (((..(((....)))))) | -20.8 | 41.5 |
| GGCTGTGGAAACACAACC ((.((((....)))).)) | -31.5 | 44.4 |
| GAAGCCGAAAGGCGATTC ((((((....)))..))) | -14.9 | 58 |
| GCGAGTGATCGC ((((....)))) | -21.9 | 54.3 |
| GGGGATGGAAACATCTCC ((.((((....)))).)) | -32.1 | 50.3 |
| GACTACGAAAGTAGAGTC ((((((....)))..))) | -13.7 | 34.7 |
| GTCCGGGGAAACTCGGAC (((((.(....).))))) | -40.9 | 58.9 |
| GCGCGCGAAAGCGTCCGC ((((((....)))..))) | -14.9 | 53 |
| GGCGACGAAAGTCCTGCC ((((((....)))..))) | -20.4 | 46 |
| GAAGCAGGAAACTGCTCC (.(((((....))))).) | -12.6 | 41.3 |
| GGGACTACGAAAGTACCC (((..(((....)))))) | -19.5 | 36.1 |
| GGACGTGGAAACACGTTC (.(((((....))))).) | -23 | 53.7 |
| GGCACTGGAAACGGTGCC (((((.(....).))))) | -50.7 | 60.5 |
| GCGTTCGAAAGAAATCGC ((((((....)))..))) | -25 | 35.2 |
| GATCCTGTAAGGATC ((((((...)))))) | -37 | 62 |
| GCTCCCGAAAGGGTAGC ((((((....))).))) | -32.2 | 54.4 |
| GCTCAGGGAAACTTGGGC ((.((.(....).)).)) | -20.6 | 35.3 |
| GGTCTCGGAAACGGGATC (.((.((....)).)).) | -28.8 | 39 |

| Sequence | folding enthalpy [1] [kcal/mol] | Tm [2] [°C] |
| --- | --- | --- |
| GATCAGCCCCCTGATC ((((((....)))))) | -36.2 | 48.2 |
| TAGTGGAAACACTA (((((....))))) | -14.9 | 40.9 |
| GGCCTCGAAAGAGTCGCC ((((((....)))..))) | -23.3 | 45 |
| GCCATGCGAAAGCCTTGC ((.(.((....)).).)) | -10 | 26.6 |
| GGCCCGGGAAACCAGGCC ((((.((....)).)))) | -37.9 | 55.3 |
| GGATGCGAAAGCACGTCC ((((((....)))..))) | -12 | 33.1 |
| GGAAGTCGAAAGACGTCC (((.(((....))).))) | -23.7 | 52.2 |
| GCGTAACCGAAAGGTCGC (((..(((....)))))) | -34.2 | 53 |
| GCGCAAGGAAACTTGCAC (.(((((....))))).) | -13.4 | 46.3 |
| GCATGTTCGAAAGAATGC (((..(((....)))))) | -24 | 30.8 |
| GAGGGGAAACCCTC (((((....))))) | -24.7 | 54 |
| GTACGGGGAAACCCGTAC (((((((....))))))) | -41.9 | 67.3 |
| GGTATCGGAAACGATGTC (..((((....))))..) | -18.5 | 31.9 |
| GCCTCACCGAAAGGTGGC (((..(((....)))))) | -8.02 | 48.9 |
| GATCAATCCTTGATC ((((((...)))))) | -28.7 | 44 |
| GATCCTTTAAGGATC ((((((...)))))) | -33.1 | 55.6 |
| GCAGATCGAAAGATTGC (((.(((....)))))) | -23.1 | 44.1 |
| ACATTGAAAAATGT (((((....))))) | -13.4 | 32.9 |
| GATACCGAAAGGTGCATC ((((((....)))..))) | -9.69 | 27.4 |
| GATCAACCAATTGATC ((((((....)))))) | -32.7 | 39 |
| GAGCGAGGAAACCCGCTC (((((.(....).))))) | -32.5 | 54.7 |
| GATCATATATATGATC ((((((....)))))) | -42 | 48.8 |
| GTACGGCGAAAGCCTTAC (((.(((....))).))) | -19.3 | 43.2 |
